Source: ChEMBL document CHEMBL2412993, “Antiprotozoal activity of bicyclic diamines with a N-methylpiperazinyl group at the bridgehead atom” (Bioorg Med Chem, 2013)
Values belong to the compound of their own block, whether it stands above or below them. Active and inactive are the calls of the source. The rule behind the calls is not given here.

How the values were obtained:
[1] = Selectivity index, ratio of IC50 for rat L6 cells to IC50 for bloodstream form of Trypanosoma brucei rhodesiense STIB 900; assay type: toxicity, cell-based; details: read-out: Ratio IC50
In short: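 Medium was MEM with 2-mercaptoethanol and 15% heat-inactivated horse serum, dilutions 90 to 0.123 µg/mL. Wells held 10^4 STIB 900 bloodstream forms or rat L-6 myoblasts. Dye was added for a further 2–4 h, then fluorescence read (ex 536/em 588 nm) as % of control. SI is L-6 IC50 over parasite IC50.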

L6 = assay: Cytotoxicity against rat L6 cells after 72 hrs by microplate fluorometry; assay type: cell-based; details: L6, 72 h
In short: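 Rat skeletal myoblasts (L-6) run in the same Alamar Blue microplate format: MEM with 2-mercaptoethanol and 15% heat-inactivated horse serum, dilutions 90 to 0.123 µg/mL, 72 h at 37 °C in 5% CO₂. Alamar Blue for a further 2–4 h, fluorescence at ex 536 / em 588 nm as percent of control. Mefloquine standard.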

[2] = Selectivity index, ratio of IC50 for rat L6 cells to IC50 for chloroquine- and pyrimethamine-resistant Plasmodium falciparum K1; assay type: toxicity, cell-based; details: L6 cells versus Plasmodium falciparum K1, read-out: Ratio IC50
In short: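 The L-6 IC50 comes from the 72 h Alamar Blue assay on rat myoblasts (MEM, 15% horse serum, 90–0.123 µg/mL). The K1 IC50 comes from [3H]-hypoxanthine uptake by infected human red cells: 48 h exposure to 5–0.078 µg/mL, then 24 h with label. SI is L-6 IC50 over K1 IC50.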

[3] = system: Trypanosoma brucei rhodesiense; assay: Antiprotozoal activity against bloodstream form of Trypanosoma brucei rhodesiense STIB 900 after 72 hrs by microplate fluorometry; assay type: functional, organism-based; details: STIB 900, 72 h
In short: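 Bloodstream forms (10⁴/well) in MEM with 2-mercaptoethanol and 15% heat-inactivated horse serum, serial dilutions 90 to 0.123 µg/mL, 72 h at 37 °C under 5% CO₂. Alamar Blue added for a further 2–4 h. Fluorescence read at ex 536 / em 588 nm and expressed as percent of control. Melarsoprol standard.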

Plasmodium falciparum = assay: Antiprotozoal activity against chloroquine- and pyrimethamine-resistant Plasmodium falciparum K1 after 48 hrs by [3H]-hypoxanthine incorporation assay; assay type: functional, organism-based
In short: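 Infected human red cells in RPMI 1640 with 5% Albumax, exposed to serial dilutions from 5 to 0.078 µg/mL for 48 h at 37 °C under reduced oxygen. [3H]-hypoxanthine (0.5 µCi/well) added, then a further 24 h. Cells harvested onto filters and scintillation counted as % of untreated control. IC50 taken from sigmoidal curves; duplicate, repeated once.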

[4] = system: Trypanosoma brucei rhodesiense; assay: Antiprotozoal activity against bloodstream form of Trypanosoma brucei rhodesiense STIB 900 infected in NMRI mouse assessed as reduction in parasitemia at 50 mg/kg, ip qd for administered 3 days post-inoculation for 4 consecutive days; assay type: functional, organism-based; set-up: dose 50 mg/kg
Plasmodium berghei [5] = assay: Antiprotozoal activity against Plasmodium berghei ANKA infected in NMRI mouse assessed as reduction in parasitemia at 50 mg/kg, ip qd for administered starting 4 h post-infection for 4 consecutive days; set-up: scale not given: the % may be the effect or the level left; details: route intraperitoneal
Plasmodium berghei [6] = assay: Antiprotozoal activity against bloodstream form of Plasmodium berghei ANKA infected in NMRI mouse assessed as mean survival time at 50 mg/kg, ip qd for administered starting 4 h post-infection for 4 consecutive days (reference value: 6 to 7 days); details: route intraperitoneal

Compound: c1ccc(C2CC3(N4CCCCC4)CCN(CCCN4CCCCC4)C2C(c2ccccc2)C3)cc1 (racemic)
- selectivity ratio [1]: 7.5

Compound: CCN(CC)CC(=O)NC1CC2(N3CCN(C)CC3)CC(c3ccccc3)C1C(c1ccccc1)C2 (racemic)
- IC50 (L6): 26400 nM
- selectivity ratio [2]: 71.3
- IC50 [3]: 670 nM
- IC50 (Plasmodium falciparum): 370 nM
- selectivity ratio [1]: 39.4

Compound: CN1CCN(C23CC(NC(=O)CN4CCCC4)C(C(c4ccccc4)C2)C(c2ccccc2)C3)CC1 (racemic)
- IC50 (L6): 27800 nM
- selectivity ratio [2]: 99.3
- IC50 [3]: 250 nM
- IC50 (Plasmodium falciparum): 280 nM
- selectivity ratio [1]: 111

Compound: CN1CCN(C23CC(NC(=O)CN4CCCCC4)C(C(c4ccccc4)C2)C(c2ccccc2)C3)CC1 (racemic)
- Activity [4]: inactive
- IC50 (L6): 22100 nM
- selectivity ratio [2]: 63.2
- IC50 [3]: 94 nM
- IC50 (Plasmodium falciparum): 350 nM
- selectivity ratio [1]: 235

Compound: CCN(CC)CCC(=O)NC1CC2(N3CCN(C)CC3)CC(c3ccccc3)C1C(c1ccccc1)C2 (racemic)
- IC50 (L6): 35900 nM
- selectivity ratio [2]: 53.6
- IC50 [3]: 2290 nM
- IC50 (Plasmodium falciparum): 670 nM
- selectivity ratio [1]: 15.7

Compound: CN1CCN(C23CC(NC(=O)CCN4CCCC4)C(C(c4ccccc4)C2)C(c2ccccc2)C3)CC1 (racemic)
- IC50 (L6): 42200 nM
- selectivity ratio [2]: 76.7
- IC50 [3]: 3100 nM
- IC50 (Plasmodium falciparum): 550 nM
- selectivity ratio [1]: 13.6

Compound: CN1CCN(C23CC(NC(=O)CCN4CCCCC4)C(C(c4ccccc4)C2)C(c2ccccc2)C3)CC1 (racemic)
- IC50 (L6): 15400 nM
- selectivity ratio [2]: 66.7
- IC50 [3]: 1270 nM
- IC50 (Plasmodium falciparum): 230 nM
- selectivity ratio [1]: 12.1

Compound: CCN(CC)C(=O)CNC1CC2(N3CCN(C)CC3)CC(c3ccccc3)C1C(c1ccccc1)C2 (racemic)
- IC50 (L6): 37900 nM
- selectivity ratio [2]: 32.7
- IC50 [3]: 500 nM
- IC50 (Plasmodium falciparum): 1160 nM
- selectivity ratio [1]: 75.9

Compound: CN1CCN(C23CC(NCCC(=O)N4CCCC4)C(C(c4ccccc4)C2)C(c2ccccc2)C3)CC1 (racemic)
- IC50 (L6): 21400 nM
- selectivity ratio [2]: 36.4
- IC50 [3]: 500 nM
- IC50 (Plasmodium falciparum): 590 nM
- selectivity ratio [1]: 42.9

Compound: CN1CCN(C23CC(NCCCN4CCCC4)C(C(c4ccccc4)C2)C(c2ccccc2)C3)CC1 (racemic)
- IC50 (L6): 22600 nM
- selectivity ratio [2]: 33.8
- IC50 [3]: 1610 nM
- IC50 (Plasmodium falciparum): 670 nM
- selectivity ratio [1]: 14.1

- IC50 [3]: 2020 nM
Compound: c1ccc(C2CC3(N4CCCCC4)CC(NCCCN4CCCC4)C2C(c2ccccc2)C3)cc1 (racemic)
- selectivity ratio [1]: 13.4

Compound: CCN(CC)CCCN1CCC2(N3CCN(C)CC3)CC(c3ccccc3)C1C(c1ccccc1)C2 (racemic)
- Activity (Plasmodium berghei [5]): 17%
- Time (Plasmodium berghei [6]): 4 days
- IC50 (L6): 68100 nM
- selectivity ratio [2]: 1140
- IC50 [3]: 2560 nM
- IC50 (Plasmodium falciparum): 60 nM
- selectivity ratio [1]: 26.6

Compound: CN1CCN(C23CCN(CCCN4CCCC4)C(C(c4ccccc4)C2)C(c2ccccc2)C3)CC1 (racemic)
- Activity (Plasmodium berghei [5]): 0%
- Time (Plasmodium berghei [6]): 4 days
- IC50 (L6): 43500 nM
- selectivity ratio [2]: 726
- IC50 [3]: 2590 nM
- IC50 (Plasmodium falciparum): 60 nM
- selectivity ratio [1]: 16.8

Compound: CN1CCN(C23CCN(CCCN4CCCCC4)C(C(c4ccccc4)C2)C(c2ccccc2)C3)CC1 (racemic)
- Activity (Plasmodium berghei [5]): 11%
- Time (Plasmodium berghei [6]): 4 days
- IC50 (L6): 28900 nM
- selectivity ratio [2]: 577
- IC50 [3]: 2540 nM
- IC50 (Plasmodium falciparum): 50 nM
- selectivity ratio [1]: 11.4

Compound: C[C@@H]1CC[C@H]2[C@@H](C)C(=O)O[C@@H]3O[C@@]4(C)CC[C@@H]1[C@]32OO4 [ARTEMISININ]
- selectivity ratio [2]: 70.4
- IC50 (Plasmodium falciparum): 6.4 nM

Compound: CCN(CC)CCCC(C)Nc1ccnc2cc(Cl)ccc12 (centres undefined) [CHLOROQUINE]
- Activity (Plasmodium berghei [5]): 99.6%
- Time (Plasmodium berghei [6]): 20 days
